Experimental data published in ChEMBL document CHEMBL4014261, “Design, Synthesis, and Antimicrobial Evaluation of a Novel Bone-Targeting Bisphosphonate-Ciprofloxacin Conjugate for the Treatment of Osteomyelitis Biofilms” (J Med Chem, 2017).
Values after ≈ are worked out from the molar mass of the structure shown. Active and inactive are the calls of the source. The calls are words filed in the database; no cut-off is given here.

Assays:
Staphylococcus aureus [1] = assay: Antibacterial activity against methicillin-sensitive Staphylococcus aureus isolate 1 planktonic cells after 24 hrs by microdilution assay; type: functional; conditions: isolate 1, 24 h
Procedure, shortened: (§1)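 Planktonic cells at 1 × 10^5 CFU/mL were exposed to compound, and A580 was read at 0 h and after 24 h at 37 °C with shaking. Controls were medium plus microbes, with 1% (v/v) DMSO where the solvent was used. Relative cell number was calculated against the control. Results were confirmed by subculture in fresh medium (48 h, 37 °C) and plating. Conjugate concentrations were expressed as parent-antibiotic equivalents.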

Staphylococcus aureus [2] = assay: Antibacterial activity against methicillin-sensitive Staphylococcus aureus isolate 2 planktonic cells after 24 hrs by microdilution assay; type: functional; conditions: isolate 2, 24 h; procedure, shortened: as §1
Staphylococcus aureus [3] = assay: Antibacterial activity against methicillin-sensitive Staphylococcus aureus isolate 3 planktonic cells after 24 hrs by microdilution assay; type: functional; conditions: isolate 3, 24 h; procedure, shortened: as §1
Staphylococcus aureus [4] = assay: Antibacterial activity against methicillin-sensitive Staphylococcus aureus isolate 4 planktonic cells after 24 hrs by microdilution assay; type: functional; conditions: isolate 4, 24 h; procedure, shortened: as §1
Staphylococcus aureus [5] = assay: Antibacterial activity against methicillin-sensitive Staphylococcus aureus isolate 5 planktonic cells after 24 hrs by microdilution assay; type: functional; conditions: isolate 5, 24 h; procedure, shortened: as §1
Staphylococcus aureus [6] = assay: Antibacterial activity against methicillin-sensitive Staphylococcus aureus isolate 6 planktonic cells after 24 hrs by microdilution assay; type: functional; conditions: isolate 6, 24 h; procedure, shortened: as §1
Staphylococcus aureus [7] = assay: Antibacterial activity against methicillin-sensitive Staphylococcus aureus ATCC 6538 planktonic cells after 24 hrs by microdilution assay; type: functional; conditions: ATCC 6538, 24 h; procedure, shortened: as §1
Staphylococcus aureus [8] = assay: Antibacterial activity against methicillin-resistant Staphylococcus aureus MR4-CIPS planktonic cells after 24 hrs by microdilution assay; type: functional
Procedure, shortened: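 Broth microdilution: 100 µL of 1 × 10^5 CFU/mL inoculum with graded compound concentrations, read at 580 nm before and after 24 h at 37 °C with shaking to prevent biofilm formation. Relative cell number is taken against medium + microbes controls, with 1% DMSO in the ciprofloxacin control. Growth is confirmed by 48 h subculture in fresh medium and by plating. MIC is expressed as parent-antibiotic equivalents.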

Staphylococcus aureus [9] = assay: Antibacterial activity against methicillin-sensitive Staphylococcus aureus isolate 1 planktonic cells at 5 mg after 24 hrs by disc diffusion test; parameters: dose or concentration left out as unconfirmed; conditions: isolate 1, 24 h, read-out: DIZ
Staphylococcus aureus [10] = assay: Antibacterial activity against methicillin-sensitive Staphylococcus aureus isolate 2 planktonic cells at 5 mg after 24 hrs by disc diffusion test; parameters: dose or concentration left out as unconfirmed; conditions: isolate 2, 24 h, read-out: DIZ
Staphylococcus aureus [11] = assay: Antibacterial activity against methicillin-sensitive Staphylococcus aureus isolate 3 planktonic cells at 5 mg after 24 hrs by disc diffusion test; parameters: dose or concentration left out as unconfirmed; conditions: isolate 3, 24 h, read-out: DIZ
Staphylococcus aureus [12] = assay: Antibacterial activity against methicillin-sensitive Staphylococcus aureus isolate 4 planktonic cells at 5 mg after 24 hrs by disc diffusion test; parameters: dose or concentration left out as unconfirmed; conditions: isolate 4, 24 h, read-out: DIZ
Staphylococcus aureus [13] = assay: Antibacterial activity against methicillin-sensitive Staphylococcus aureus isolate 5 planktonic cells at 5 mg after 24 hrs by disc diffusion test; parameters: dose or concentration left out as unconfirmed; conditions: isolate 5, 24 h, read-out: DIZ
Staphylococcus aureus [14] = assay: Antibacterial activity against methicillin-sensitive Staphylococcus aureus isolate 6 planktonic cells at 5 mg after 24 hrs by disc diffusion test; parameters: dose or concentration left out as unconfirmed; conditions: isolate 6, 24 h, read-out: DIZ
Staphylococcus aureus [15] = assay: Antibacterial activity against methicillin-resistant Staphylococcus aureus MR4-CIPS planktonic cells at 5 mg after 24 hrs by disc diffusion test; parameters: dose or concentration left out as unconfirmed; conditions: read-out: DIZ
Staphylococcus aureus [16] = assay: Bactericidal activity against Staphylococcus aureus ATCC 6538 biofilm using hydroxyapatite as substrate assessed as reduction in colony forming units after 24 hrs; type: functional
Procedure, shortened: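 Biofilms were started from a 1 McFarland suspension, allowed to adhere 4 h at 37 °C on HA discs or polystyrene well bottoms, then rinsed. They were exposed 24 h at 37 °C to TSB containing 0.24–125 mg/L compound. Cells were detached in 0.5% saponin by 1 min vortexing, serially diluted and plated on Columbia (S. aureus) or MacConkey (P. aeruginosa) agar, 37 °C, 24 h. Read-out was mean CFU/mm² ± SEM; HA area was measured by X-ray tomography.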

Pseudomonas aeruginosa = assay: Bactericidal activity against Pseudomonas aeruginosa ATCC 15442 biofilm using hydroxyapatite as substrate assessed as reduction in colony forming units at 8 ug/ml at pH 4.8 to 7.4 after 24 hrs; type: functional
Staphylococcus aureus [17] = assay: Antibiofilm activity against Staphylococcus aureus ATCC 6538 assessed as CFU counts at 100 ug/mL pretreated with HA for 24 hrs followed by organism inoculation measured after 24 hrs (reference value: 8.1 x 10^10CFU); type: functional
Procedure, shortened: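 HA discs were soaked 24 h at 37 °C in 2 mL compound solution, with DMSO or phosphate-buffer controls, then rinsed 3× with sterile water. Discs were inoculated with 2 mL of 0.5 McFarland S. aureus ATCC 6538 for biofilm formation. Biofilm CFU were counted after 24 h growth.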

Staphylococcus aureus [18] = assay: Antibiofilm activity against Staphylococcus aureus ATCC 6538 assessed as CFU counts at 200 ug/mL pretreated with HA for 24 hrs followed by organism inoculation measured after 24 hrs (reference value: 8.1 x 10^10CFU); type: functional
Staphylococcus aureus [19] = assay: Antibiofilm activity against Staphylococcus aureus ATCC 6538 assessed as CFU counts at 400 ug/mL pretreated with HA for 24 hrs followed by organism inoculation measured after 24 hrs (reference value: 8.1 x 10^10CFU); type: functional
[20] = tested on: Aggregatibacter actinomycetemcomitans; assay: Antibiofilm activity against Aggregatibacter actinomycetemcomitans D7S-1 serotype A at 5 mg after 24 hrs by disc diffusion assay; type: functional; conditions: read-out: DIZ
[21] = tested on: Aggregatibacter actinomycetemcomitans; assay: Antibiofilm activity against Aggregatibacter actinomycetemcomitans D7S-1 serotype A after 24 hrs by microdilution assay; type: functional
[22] = tested on: Aggregatibacter actinomycetemcomitans; assay: Antibiofilm activity against Aggregatibacter actinomycetemcomitans infected in jawbone peri-implant osteomyelitis Sprague-Dawley rat model assessed as bacterial count in bone per gram at 10 mg/kg, ip administered 3 times per week measured after 1 week post pharmacotherapy relative to control; type: functional
Procedure, shortened: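 Rats carried two titanium implants each, preinoculated with A. actinomycetemcomitans D7S-1 biofilm (10^9 CFU), placed bilaterally in palatal bone. One week after surgery, randomized groups received i.p. doses in sterile saline; the negative control was endotoxin-free saline. One week after treatment, 1 cm² peri-implant tissue and bone were homogenized in 0.5% saponin, serially diluted 10-fold and spread-plated on modified TSB (37 °C, 5% CO2, 48 h). Read-out was CFU/g and mean log10 reduction; analysts were blinded.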

Staphylococcus aureus [23] = assay: microbe, parasite or virus in culture; parameters: dose or concentration left out as unconfirmed; conditions: ATCC 6538, 24 h, read-out: DIZ
Staphylococcus aureus [24] = assay: Antibiofilm activity against Staphylococcus aureus ATCC 6538 assessed as reduction in bacterial adherence to HA at 15.6 to 250 ug/ml pretreated with HA for 24 hrs followed by organism inoculation measured after 24 hrs; type: functional
Procedure, shortened: (§2)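 HA spherules (final 10 mg/mL) in TSB were preincubated 24 h at 37 °C with shaking with compound (final 0.12–250 mg/L), then pelleted and the supernatant discarded. They were inoculated with 1 mL S. aureus at 10^5 CFU/mL. A580 was read at 0 and 24 h (37 °C, shaking) against controls without spherules and spherules without compound; spherules were also plated for CFU.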

Staphylococcus aureus [25] = assay: Antibiofilm activity against Staphylococcus aureus ATCC 6538 assessed as reduction in bacterial adherence to HA at 0.24 to 7.8 ug/ml pretreated with HA for 24 hrs followed by organism inoculation measured after 24 hrs; type: functional; procedure, shortened: as §2
Staphylococcus aureus [26] = assay: Bactericidal activity against Staphylococcus aureus ATCC 6538 biofilm using hydroxyapatite as substrate assessed as reduction in colony forming units at 0.24 to 250 ug/ml after 24 hrs; type: functional

O=C(O)c1cn(C2CC2)c2cc(N3CCNCC3)c(F)cc2c1=O [CIPROFLOXACIN]
MIC (Staphylococcus aureus [1]): 1 µg/mL (≈ 3.02 µM) | MIC (Staphylococcus aureus [2]): 0.25 µg/mL (≈ 0.754 µM) | MIC (Staphylococcus aureus [3]): 0.25 µg/mL (≈ 0.754 µM) | MIC (Staphylococcus aureus [4]): 1 µg/mL (≈ 3.02 µM) | MIC (Staphylococcus aureus [5]): 0.5 µg/mL (≈ 1.51 µM) | MIC (Staphylococcus aureus [6]): 1 µg/mL (≈ 3.02 µM) | MIC (Staphylococcus aureus [7]): 1 µg/mL (≈ 3.02 µM) | MIC (Staphylococcus aureus [8]): 1 µg/mL (≈ 3.02 µM) | zone of inhibition (Staphylococcus aureus [9]): 25 to 40 mm | zone of inhibition (Staphylococcus aureus [10]): 25 to 40 mm | zone of inhibition (Staphylococcus aureus [11]): 25 to 40 mm | zone of inhibition (Staphylococcus aureus [12]): 25 to 40 mm | zone of inhibition (Staphylococcus aureus [13]): 25 to 40 mm | zone of inhibition (Staphylococcus aureus [14]): 25 to 40 mm | zone of inhibition (Staphylococcus aureus [15]): 25 to 40 mm | MBIC90 (Staphylococcus aureus [16]): 8 µg/mL | Activity (Pseudomonas aeruginosa): inactive | Activity (Staphylococcus aureus [17]): Active | Activity (Staphylococcus aureus [18]): Active | Activity (Staphylococcus aureus [19]): Active | zone of inhibition at 5000 µg/disc [20]: > 40 mm | MIC90 [21]: 2 µg/mL (≈ 6.04 µM) | Activity [22]: 90% | zone of inhibition (Staphylococcus aureus [23]): 25 to 40 mm

O=C(O)c1cn(C2CC2)c2cc(N3CCN(C(=O)c4ccc(CC(P(=O)(O)O)P(=O)(O)O)cc4)CC3)c(F)cc2c1=O
MIC (Staphylococcus aureus [1]): 31.2 µg/mL (≈ 50 µM) | MIC (Staphylococcus aureus [2]): 31.2 µg/mL (≈ 50 µM) | MIC (Staphylococcus aureus [3]): 15.6 µg/mL (≈ 25 µM) | MIC (Staphylococcus aureus [4]): 62.5 µg/mL (≈ 100 µM) | MIC (Staphylococcus aureus [5]): 7.8 µg/mL (≈ 12.5 µM) | MIC (Staphylococcus aureus [6]): 15.6 µg/mL (≈ 25 µM) | MIC (Staphylococcus aureus [7]): 62.5 µg/mL (≈ 100 µM) | Activity (Staphylococcus aureus [24]): inactive | Activity (Staphylococcus aureus [25]): inactive | Activity (Staphylococcus aureus [26]): inactive
